Among the data in the RNAGym collection of RNA variant scans (doi:10.1126/science.aae0568) are yeast fitness values, retold here.

This sample holds only a part of the variants without activity.

B1: tRNA (parent)
chain: GUUCCGUUGGCGUAAUGGUAACGCGUCUCCCUCCUAAGGAGAAGACUGCGGGUUCGAGUCCCGUACGGAACG

In this data set the parent is B1. Kind of data set: yeast fitness relative to wild type (ratio to wild type); higher = fitter; tRNA-Arg(CCU), competitive growth, 37 C, YPD. In short, it runs like this:
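Variants of the tRNA-Arg(CCU) gene were chemically synthesised with a 3% per-site mutation rate across 69 sites and placed at the native genomic locus in Saccharomyces cerevisiae. Six parallel replicates of the pooled strains were competed in YPD at 37°C for 24 hours, and gene amplicons from the start and end populations were read by 100-nucleotide paired-end sequencing. Darwinian fitness relative to wild type was derived from changes in genotype frequencies. Genotypes required ≥ 100 starting reads, and estimates < 0.5 were set to 0.5.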
On to GUACCCUUGGCGUAAUGGUUACGCGUCUCCCUCCUUAGGAGAAGACUGCGGGUUCGAGUCCCGUACGGAACG, for which the yeast fitness amounted to 0.571. Then GUACCGUUGGCGUAAUGGUAACGCGUCUCCUUCCUAAGGAGAAGACCGCGGGUUCGAGUCCCGUACGGAACG, with 0.871; and GUACCGUUGGCGUAAUGGUAACGCGUCUCCCUCCUAAGGAGAAGACUGUGGGUUCGAGUCCCAUACGGAACG, with 0.764. Regarding GUACCGUUGGCGUAAUGGUAACGCGUCUCCCUGGAAAGGAGAAAACUGCGGGUUCGAGUCCCGUACGGAACG, the yeast fitness was 0.556. Consider GUACCGUUCGCGUAAUGGUAACGCGUCUCCCUCCUAAGAAGAAGACUGCGGGUUUGAGUCCCGUACGGACCG, for which the yeast fitness was at most 0.5.

Take GUACCGUUCGCGUAAUGGUGACGCGUCUACCUCCUAAGGAGAAGACUGCGGGUUCGAGUCCCGUACUGAACG: the yeast fitness came out at 0.633. GUACCGUUGGCGUAAUGGUAACGCGUCUCCUUCCUAAGGAGAAGUCUGCGGGUUCGAGUCCCGUACGCAACG: the yeast fitness was at most 0.5.

GUACCGUUGGCGUAAUGGUAACGCGUCUCCCUUCUAAGGAGAAGCCUGCGGGUUCGAGUCCCGUACGGAACG: the yeast fitness is at most 0.5. For GUACCGUUGGCGUAAUGGUAACGCGUCUCCCUCCUAAGGAGAAGAUUGCGGGUUCGAGUCCCGUACGGCACG, the yeast fitness is 0.76. For the variant GUACCGUUGGCAUUAUGGUAACGCGUCUCCCUCCUAAGGAGAAGAAUGCGGGUUCGAGUCCCGUACGGAACG, the yeast fitness was at most 0.5. As to GUACCGUUGGCGUAAUGGUAACGCGUCUCCCUCCUAAGGAGAAGACUGCGGGUUCGAGUCCUGUACGGAACG, the yeast fitness came to 0.961. GUACCGUUCGCGUAAUGGUAACGGGUCUCUCUCAUAAGGAGAAGACUGCGAGUUCGAGUCCCGUACGGAACG: the yeast fitness is at most 0.5. Then GUACCGUUCGCGUAAUGGUAACGCGUCUCCCUCCUAAGGAGAAGACUGCGGGUUCCAGUCCCGUACGGAACG, with at most 0.5; and GUACCGUUGGCGUAAUGGUAACGCGUCUCCCUUCUAAGGAGAAGACUGCGGGUUCGAGCCCCGUACGGAACG, with at most 0.5.

As to GUACCGUUCGCGUAAUGGUAACGCGUCUCCCUCCUAAGGAGAAGACUGCGGGUUCGAGUCCCGUACCGAACG, the yeast fitness is at most 0.5. Turning to GUACCAUUGGCGUAAUGGUAACGCGUCUCCCUCCUACGGAGAAGACUGCGGGUUGGACUCCCGUACGGAACG, the yeast fitness is at most 0.5. With GUACCGUUGACGUAAUGGUAACGCGUCUCUCUCCUAAGGAGAAGACUGCGGGUUCGAGUGCCGUACGGAACG, the yeast fitness was at most 0.5. On to GUACCGUUCGCGUAAUGGUAACGCGUCUCCCUCCUAAGGAGAAGACUGCGGGUUCGAGUCCCGUCCGGAACG, for which the yeast fitness is at most 0.5. On to GUACCGUUAGCGUAAUGGAAACGCGUCUCCCUCCUAAGGAGAAGACUGCGGGUUCGAGUCGCGUACGGAACG, for which the yeast fitness was at most 0.5.

As to GUACCGUUGGCGUAAUGGUAACGCGUCUCCUUCCUAAGGAGAAGACUGCGGGAUCGAGUCCCGUACGGAACG, the yeast fitness amounted to 0.518. In the case of GUACCGUUGGCAUAAUGGUAACGUGUCUCCCUCCUAAGGAGAAGUCUGCGGGUUCGAGUCCCGCACGGAACG, the yeast fitness was at most 0.5. GUACCGUUGGCGUAAUGGUAACGCGUCUCCUUCCUCAGGAGAAGACUGCGGGUUCGAGUCCCGUUCGGAACG: the yeast fitness was at most 0.5. For GUACCGUUAGCGUACUGGUAACGCGUUUCCCUCCUAAGGAGAAGACUGCGGGUUCGUGUCCAGUACGGAACG the value was 0.667; for GUACCGUUCGCGUAAUGGUCCCGCAUCUCCCUCCUAAGGAGAAGACUGCGGGUUCAAGUCCCGCACGGAACG, 0.73. For the variant GUACCGUUCGCGUAAUGGUAACGCGUCUCCCUGCUAAGGAGUUGACUGCGGGUUCGAGUCCCGUCCGCAACG, the yeast fitness is at most 0.5.

Take GUACCGUUGGCGUAAUGGUAACGCGUCUCCCUCCUAAGGAGAAGACUGCGGGUUUCAGUCCCGUACGGAACG: the yeast fitness is at most 0.5. Then GUACCGUUGGCGUAAUGGUAACGCGUCUCCCUCCUAAGGAGAAGACUGCGGGUUCGAGUCACGUACGGAACG, with 0.778. For GUACCGUUGGCGUAAUGGUAACGCGUCUCCCUCCUAAGGAGAAGACUGCGGGUUCGAGUCGCGUACGGAACG the value was 0.767; for GUACCGUUGGCGUAAUGGUAACGCGUCUCCCUCCUAAGGAGAAGACUGAGGGUUCGAGUCCCGUACGGUACG, 0.558; for GUACCGUUGGCAUAAUGGUAACGCGUCUCCCUCCUAAGGAGAAGAGUGCGGGUUCGAGUCCCGUACGGAACG, 0.657. As for GUACCGUUGGCGUAAUGGUAACGCGUCUCCCUCUUAAGGAGAGGACUGAGGAUUCGAGUCCCGUACGGAACG, the yeast fitness was at most 0.5.

Take GUACCGUUCGCGUAAUGGUAACGCGUCUCCCUCUUAAGGAGAAGACUGCGGGUUCGAGUCCCGUACGGAACG: the yeast fitness was found to be 0.548.

GUACCGUUGGCGUAAUGGUAACGCGUCUCCCUCCUAAGGAGAAGACUGCGGGUUCGAGUAUCGUACGGUACG: the yeast fitness turned out to be 0.597. Consider GUACCGUUGGCAUAAUGGUCACGCGUCUGCCUCCUAAGGAGAAGACUGCGGGUUCGAGUCCCGUACAGAACG, for which the yeast fitness was at most 0.5. GUACCGUUGGCGUAAUGGUAACGCGUCUCCCUCCUAAGGAGAAGACUGUGGGUUCGAGUUCCGUACGGAGCG: the yeast fitness is 0.551. With GUACCGUUGGCGUAAUGGUAACGCGUCUCCCUCCUAAGGAGAAGAAUGCGGGUUCGAGUCCCAUACGGCACG, the yeast fitness stood at 0.731. As for GUACCGUUGGCGUAAUGGUAACGCGUCUCCCUCCUAAGGAGAAGACUGCGGGUUCGAGUCCCGUAUGGAACG, the yeast fitness was 0.891.

Consider GUACCGUUGGCGUAAUGGUAACGCGUCUCCCUCCUAAGGAGAAGAUUGCGGGUUCCAGUCCCGUACGGUACG, for which the yeast fitness was at most 0.5.
